Assay results: ChEMBL document CHEMBL4359825, “Synthesis of novel S-linked dihydroartemisinin derivatives and evaluation of their anticancer activity” (Eur J Med Chem, 2019)
Activity calls are given as the source filed them. No cut-off for these calls is given here.

Columns and labels:
PC-3 [1] = test: Downregulation of BCL-xL mRNA expression in human PC3 cells at 3 to 10 uM measured after 72 hrs by TRIzol dye based RT-PCR analysis; assay type: functional, cell-based
How it was run: (§1)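 PC-3 (1.25 × 10^5/well) treated 72 h with 3 or 10 μM. Total RNA extracted with TRIzol; cDNA made from 2 μg RNA. SYBR qPCR: 95 °C 10 min, then 40 cycles of 95 °C/60 °C. Expression normalised to GAPDH by 2^-ΔΔCt; three experiments.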

PC-3 [2] = test: Antimigratory activity against human PC3 cells assessed as reduction in cell migration at 10 uM measured upto 24 hrs in presence of pan-caspase inhibitor Z-VAD-fmk by scratch wound healing assay; assay type: functional, cell-based
How it was run: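 PC-3 monolayers pretreated 2 h with pan-caspase inhibitor Z-VAD-FMK (10 μM) before scratching and treatment with test agent. Wound closure imaged by phase contrast at 0, 12 and 24 h.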

PC-3 [3] = test: Induction of cell death in human PC3 cells measured after 72 hrs by propidium iodide staining based flow cytometry analysis; assay type: functional
How it was run: (§2)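 PC-3 cells in six-well plates exposed to 3 or 10 μM for 72 h, 0.1% DMSO vehicle as control; cells harvested, PBS-washed, stained with propidium iodide (5 μg/mL) 20 min at 4 °C; percentage dead cells read by flow cytometry; t-test against vehicle.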

MDA-MB-231 = test: Anticancer activity against human MDA-MB-231 cells assessed as reduction in cell viability measured after 72 hrs by MTT assay; assay type: functional, cell-based; details: MDA-MB-231, 72 h
PC-3 [4] = test: Induction of apoptosis in human PC3 cells assessed as decrease in mitochondrial membrane potential at 3 to 10 uM after 48 hrs by JC-1 staining based fluorescence microscopy analysis; assay type: functional, cell-based
How it was run: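 PC-3 cells exposed to 3 or 10 μM for 48 h, then stained with JC-1 (10 μM) for 30 min in the dark. Mitochondrial potential judged by red/green fluorescence under a fluorescence microscope.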

PC-3 [5] = test: Induction of cell death in human PC3 cells at 10 uM measured after 72 hrs by propidium iodide staining based flow cytometry analysis (reference value: 0.5 %); assay type: functional; how it was run: as §2
PC-3 [6] = test: Anticancer activity against human PC3 cells assessed as cell viability measured after 72 hrs by MTT assay (reference value: 100 +/- 18.8 %); assay type: functional; parameters: concentration or dose not given beside the values
PC-3 [7] = test: Cell cycle arrest in human PC3 cells assessed as accumulation at G2/M phase at 10 uM measured after 48 hrs by RNase/propidium iodide staining based flow cytometry analysis (reference value: 34.95 %); assay type: functional
[8] = biological target: Peptidyl-prolyl cis-trans isomerase NIMA-interacting 1 (Homo sapiens) (UniProt Q13526); test: Inhibition of Pin1 in human PC3 cells assessed as downregulation of cyclin D1 measured after 72 hrs by Western blot analysis; assay type: cell-based
How it was run: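 PC-3 cells (1.25×10^5 per well) exposed 72 h to 0.1, 0.3, 1, 3 or 10 μM; lysed in 2× SDS buffer, sonicated, BCA-quantified; 20-25 μg protein on 12% SDS gel, PVDF, 5% BSA block, primary antibody overnight, secondary 1 h; ECL detection, β-actin loading control.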

PC-3 [9] = test: Downregulation of Pin1 expression in human PC3 cells at 3 to 10 uM measured after 72 hrs by Western blot analysis; assay type: functional, cell-based
How it was run: (§3)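 Western blot: PC-3 seeded 1.25 × 10^5/well, exposed to 0.1–10 μM for 72 h. Lysed in 2× SDS buffer and sonicated; 20–25 μg protein run on 12% SDS gel, transferred to PVDF, blocked in 5% BSA/TBST. Primary antibodies overnight, secondary 1 h; ECL detection, β-actin loading control.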

PC-3 [10] = test: Induction of apoptosis in human PC3 cells assessed as nuclear condensation at 3 to 10 uM after 72 hrs by Hoechst 33342 staining based fluorescence microscopy; assay type: functional, cell-based
How it was run: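 PC-3 cells treated 72 h with 3 or 10 μM, stained with Hoechst 33342 for 15 min at room temperature in the dark, washed with PBS, and nuclei examined by fluorescence microscopy for condensation.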

PC-3 [11] = test: Cell cycle arrest in human PC3 cells assessed as accumulation at G0/G1 phase at 3 uM measured after 48 hrs by RNase/propidium iodide staining based flow cytometry analysis (reference value: 42.59 %); assay type: functional
PC-3 [12] = test: Antimigratory activity against human PC3 cells assessed as reduction in cell migration at 3 to 10 uM measured upto 24 hrs by scratch wound healing assay; assay type: functional, cell-based
How it was run: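 Wound healing: PC-3 seeded 3 × 10^5/well, grown to a monolayer at 37 °C, 5% CO2. Scratch made with a pipette tip, detached cells washed off, then 3 or 10 μM added.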

PC-3 [13] = test: Antimetastatic activity against human PC3 cells assessed as inhibition of MMP-9 at 3 to 10 uM measured after 48 hrs by gelatin zymography; assay type: functional, cell-based
How it was run: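 PC-3 monolayers scratched, then treated with 3 or 10 μM for 48 h in serum-containing medium, then 24 h in serum-free medium. Conditioned medium run non-reduced on 7.5% SDS-PAGE containing gelatin 4 mg/mL. Gel washed in 2.5% Triton X-100, incubated 24 h at 37 °C in Tris pH 7.5 with CaCl2/ZnCl2, Coomassie stained; lysis seen as clear bands.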

HeLa = test: Anticancer activity against human HeLa cells assessed as cell viability measured after 72 hrs by MTT assay (reference value: 100 +/- 11.5 %); assay type: functional; parameters: concentration or dose not given beside the values
PC-3 [14] = test: Antimigratory activity against human PC3 cells assessed as reduction in cell migration at 3 to 10 uM measured after 48 hrs by transwell assay; assay type: functional, cell-based
How it was run: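 Transwell migration through 8.0 μm polycarbonate membranes: 40,000 PC-3 cells in serum-free medium in the upper chamber with 3 or 10 μM; RPMI-1640 with 10% FBS below. After 48 h, non-migrated cells swabbed off. Migrated cells fixed in 75% ethanol for 10 min, Hoechst stained and counted per field versus DMSO.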

A-431 = test: Anticancer activity against human A431 cells assessed as cell viability measured after 72 hrs by MTT assay (reference value: 100 +/- 11.7 %); assay type: functional; parameters: concentration or dose not given beside the values
PC-3 [15] = test: Induction of apoptosis in human PC3 cells assessed as cell shrinkage at 3 to 10 uM after 72 hrs by phase contrast microscopy; assay type: functional, cell-based
How it was run: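 PC-3 cells in exponential growth exposed to 3 or 10 μM for 72 h, washed gently with PBS, and apoptotic morphology recorded by phase-contrast microscopy.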

PC-3 [16] = test: Induction of reactive oxygen species generation in human PC3 cells assessed as increase in intracellular ROS level at 3 to 10 uM incubated for 3 hrs by CM-H2DCFDA staining based fluorescence microscopy analysis; assay type: functional, cell-based
How it was run: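 Approx. 1×10^5 PC-3 cells per well treated 3 h at 3 or 10 μM; medium replaced with 10 μM CM-H2DCFDA for 30 min in dark at 37 °C, nuclei counterstained Hoechst 33342 (1 μg/mL) 15 min at room temperature; fluorescence microscopy, percentage ROS-producing cells scored versus vehicle.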

PC-3 [17] = test: Downregulation of cMyc in human PC3 cells at 3 to 10 uM measured after 72 hrs by Western blot analysis; assay type: functional, cell-based; how it was run: as §3
PC-3 [18] = test: Anticancer activity against human PC3 cells assessed as reduction in cell viability measured after 72 hrs by MTT assay; assay type: functional, cell-based; details: PC-3, 72 h
PC-3 [19] = test: Downregulation of E2F1 mRNA expression in human PC3 cells at 3 to 10 uM measured after 72 hrs by TRIzol dye based RT-PCR analysis; assay type: functional, cell-based; how it was run: as §1

Peptidyl-prolyl cis-trans isomerase NIMA-interacting 1 (Homo sapiens), sequence (Q13526 whole entry): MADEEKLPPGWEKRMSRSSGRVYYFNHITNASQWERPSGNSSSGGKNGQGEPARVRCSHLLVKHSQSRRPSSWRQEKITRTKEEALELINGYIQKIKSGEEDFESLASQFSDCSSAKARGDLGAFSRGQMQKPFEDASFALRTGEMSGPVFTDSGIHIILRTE

In the case of `COC(=O)Cc1ccc(S[C@@H]2O[C@@H]3O[C@@]4(C)CC[C@H]5[C@H](C)CC[C@@H]([C@H]2C)[C@@]35OO4)cc1`, the Activity (PC-3 [1]) is reported as “Active”, the inhibition (PC-3 [2]) is reported as “inactive” and the Activity (PC-3 [3]) is reported as “Dose-dependent effect”. For the same compound, the IC50 (MDA-MB-231) was 9.03 µM, the Activity (PC-3 [4]) was “Active” and the Activity (PC-3 [5]) was 28.9%. For the same compound, the Activity (PC-3 [6]) was 28%, the Activity (PC-3 [7]) was 32.19% and the inhibition [8] was “Dose-dependent effect”. For the same compound, the Activity (PC-3 [9]) was “Active”, the Activity (PC-3 [10]) was “Active” and the Activity (PC-3 [11]) was 54.49%. For the same compound, the Activity (PC-3 [12]) was “Active”, the inhibition (PC-3 [13]) was “Dose-dependent effect” and the Activity (HeLa) was 43%. For the same compound, the Activity (PC-3 [14]) was “Active”, the Activity (A-431) was 35% and the Activity (PC-3 [15]) was “Active”. The Activity (PC-3 [16]) was “Active”, the Activity (PC-3 [17]) was “Active” and the IC50 (PC-3 [18]) was 6.13 µM. The Activity (PC-3 [19]) was “Active”.
